Measurements published in ChEMBL document CHEMBL1131419, “Methoxy-substituted 3-formyl-2-phenylindoles inhibit tubulin polymerization” (J Med Chem, 1998).

Experiments:
Tubulin = Tubulin (Bos taurus, UniProt Q6B856+Q862L2+Q862F3); format: protein assay
Tubulin (Bos taurus) = Tubulin (Bos taurus) (UniProt Q6B856+Q862L2+Q862F3); test: Tested for its capability of competing with colchicine for binding to tubulin.; format: protein assay; design: concentration or dose not given beside the values; conditions: concentration not given here
Summary of the method: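 Calf brain tubulin (cycled, diluted 1:10 in PEM pH 6.6–6.7) incubated with 1 μM [3H]colchicine and 10 μM inhibitor (DMSO) for 30 min at 37 °C; GTP added on ice, mixture filtered through DEAE-cellulose filters, washed with PEM, bound radioactivity counted by liquid scintillation; no-tubulin mixtures as background. Mean of two independent experiments.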

Row | IC50 (Tubulin) | inhibition (Tubulin (Bos taurus)) | SMILES
1 | 1.8 µM | 56% | COc1ccc(-c2sc3cc(OC)ccc3c2C=O)cc1
2 | 1.8 µM |  | COc1ccc(-c2[nH]c3cc(F)ccc3c2C=O)cc1
3 | 1.5 µM | 23% | COc1ccc(-c2[nH]c3cc(OC)ccc3c2C=O)cc1
4 |  | < 10% | CCCC1Cc2cc(OC)ccc2-c2c(C=O)c3ccc(OC)cc3n21 (configuration not stated)
5 |  | 30% | COc1ccc(-c2c(C=O)c3ccc(OC)cc3n2C)cc1
6 | 4 µM |  | COc1ccc(-c2[nH]c3ccc(OC)cc3c2C=O)cc1
7 | 8.9 µM |  | CCCCC1Cc2cc(O)ccc2-c2c(C=O)c3ccc(O)cc3n21 (configuration not stated)
8 | 19 µM | 40% | CCCC1Cc2cc(O)ccc2-c2c(C=O)c3ccc(O)cc3n21 (configuration not stated)
9 | 3.3 µM |  | COc1ccc(-c2[nH]c3ccccc3c2C=O)cc1
